For assay [1], the target named is Human immunodeficiency virus type 1 reverse transcriptase (Human immunodeficiency virus 1) (UniProt Q72547). The experiment in a line: Inhibitory activity against HIV-1 replication in MT-4 cells. The note with it: MT4. Format: functional, cell-based. In a few lines: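 HTLV-IIIB strain of HIV in MT-4 cells, run in parallel with cytotoxicity on uninfected MT-4 cells. The read-out is protection of infected cells from virus-induced cytopathic effect. ED50 is the dose giving 50% protection.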

The test system of a further assay is MT4. Nature of the assay: Cytotoxic dose in MT-4 cells. The note with it: Homo sapiens, read-out: CD50 (the source's name). The format is functional.
In assay [2] the target is Human immunodeficiency virus type 1 reverse transcriptase (Human immunodeficiency virus 1) (UniProt Q72547). The experiment in a line: Selectivity index is the […] values against inhibition of HIV-1 in MT-4 cells. Format: functional, cell-based. The note with it: MT4. In a few lines:
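Selectivity index is CD50 (50% viability reduction of uninfected MT-4 cells) divided by ED50 (50% protection of HIV-infected MT-4 cells against cytopathic effect). Both come from parallel assays.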

Molecule `OC[C@H]1O[C@@H](n2cnc3c(O)ncnc32)C[C@@H]1F` returned an ED50 in assay [1] of 484 µM. Also, the CC50 in the assay with MT4 turned out to be 500 µM. In addition, the SI in assay [2] stood at 1.
For the molecule `[N-]=[N+]=N[C@H]1C[C@H](n2cnc3c(N)ncnc32)O[C@@H]1CO`, in assay [1], the ED50 was 5 µM.
The molecule `Nc1ncnc2c1ncn2[C@H]1C[C@H](F)[C@@H](CO)O1` gave an ED50 in assay [1] of 50 µM. Further, the CC50 with MT4 was 557 µM. The SI in assay [2] turned out to be 11.1.
As for `Cc1cn([C@@H]2O[C@H](CO)C[C@H]2F)c(=O)nc1N`, in assay [1], the ED50 was more than 500 µM. In addition, the CC50 in the assay on MT4 is more than 500 µM.
In the case of `O=c1[nH]c(=O)n([C@H]2C[C@H](F)[C@@H](CO)O2)cc1Br`, the ED50 in assay [1] was 0.41 µM. Further, in the assay on MT4, the CC50 is 24 µM. The SI in assay [2] amounted to 59.
Regarding `[N-]=[N+]=N[C@H]1C[C@H](n2cnc3c(O)ncnc32)O[C@@H]1CO`, the ED50 in assay [1] is more than 8 µM. For the same molecule, the CC50 in the assay with MT4 worked out at 15 µM. In addition, the SI in assay [2] was less than 2.
In turn, `COc1ccn([C@H]2C[C@H](F)[C@@H](CO)O2)c(=O)n1` returned an ED50 in assay [1] of 46 µM. Further, the CC50 in the assay on MT4 was determined as 348 µM. Also, the SI in assay [2] was 7.6.
In assay [1], `O=c1[nH]c(=O)n([C@H]2C[C@H](F)[C@@H](CO)O2)cc1F` came in with an ED50 of more than 20 µM. The CC50 in the assay with MT4 was found to be 40 µM. In addition, in assay [2], the SI is less than 2.
On to `Cc1cn([C@H]2C[C@H](F)[C@@H](CO)O2)c(=O)nc1N`, for which the ED50 in assay [1] worked out at 1.7 µM. In addition, in the assay on MT4, the CC50 was 7.7 µM. In assay [2], the SI amounted to 4.5.
Molecule `Nc1ncnc2c1nc(Br)n2[C@H]1CC[C@@H](CO)O1` displayed an ED50 in assay [1] of 484 µM. The CC50 in the assay on MT4 came out at 500 µM. In addition, the SI in assay [2] worked out at 1.
Molecule `Cc1cn([C@H]2C[C@H](F)[C@@H](CO)O2)c(=O)[nH]c1=O` [ALOVUDINE] registered an ED50 in assay [1] of 0.001 µM. For the same molecule, in the assay on MT4, the CC50 stood at 0.197 µM. For the same molecule, the SI in assay [2] was determined as 197.
As for `[N-]=[N+]=N[C@H]1C[C@H](n2c(Br)nc3c(N)ncnc32)O[C@@H]1CO`, the ED50 in assay [1] was more than 500 µM. Also, in the assay on MT4, the CC50 came to 409 µM. In addition, in assay [2], the SI was less than 1.
For the molecule `Cc1cn([C@@H]2O[C@H](CO)C[C@@H]2F)c(=O)[nH]c1=O`, the ED50 in assay [1] was more than 500 µM. In addition, the CC50 in the assay with MT4 was more than 500 µM.
`Nc1ncnc2c1ncn2[C@H]1CC[C@@H](CO)O1`: in assay [1], the ED50 is 6.4 µM. In the assay on MT4, the CC50 was found to be 890 µM. For the same molecule, the SI in assay [2] is 139.
In assay [1], `Nc1ccn([C@@H]2O[C@H](CO)C[C@@H]2F)c(=O)n1` showed an ED50 of 9.8 µM. For the same molecule, the CC50 in the assay on MT4 was found to be 117 µM. The SI in assay [2] is 12.
For `Cc1cn([C@@H]2O[C@H](CO)C[C@H]2F)c(=O)[nH]c1=O` the same measures were 53 µM, more than 500 µM and more than 9.4.
Taken in the same sequence, the figures for `O=c1ccn([C@H]2C[C@H](F)[C@@H](CO)O2)c(=O)[nH]1` were 0.04 µM, 16 µM and 400.
Taken in the same sequence, the figures for `Cc1cn([C@H]2C[C@H](N=[N+]=[N-])[C@@H](CO)O2)c(=O)[nH]c1=O` [ZIDOVUDINE] were 0.003 µM, 4.8 µM and 1600.
With `O=c1[nH]c(=O)n([C@H]2C[C@H](F)[C@@H](CO)O2)cc1Cl` [RALURIDINE], the ED50 in assay [1] was 0.38 µM. Also, the CC50 in the assay with MT4 came out at 535 µM. The SI in assay [2] was 1410.
Molecule `Cc1cn([C@H]2C=C(F)[C@@H](CO)O2)c(=O)[nH]c1=O` had an ED50 in assay [1] of 11 µM. Besides, in the assay on MT4, the CC50 came to 240 µM. Besides, in assay [2], the SI amounted to 22.
`O=c1[nH]c(=O)n([C@H]2C[C@H](F)[C@@H](CO)O2)cc1I`: the ED50 in assay [1] was 0.16 µM. In the assay on MT4, the CC50 stood at 2.17 µM. The SI in assay [2] worked out at 13.6.

For the origin of these results see ChEMBL document CHEMBL1124548 (1989).
